Measured values reported in ChEMBL document CHEMBL4270631, “Design, synthesis and in vitro anti-Zika virus evaluation of novel Sinefungin derivatives” (Eur J Med Chem, 2018).

Experiments:
[1] = Inhibition of recombinant N-terminal GST-tagged Dengue virus 3 NS5 N7-MTase activity expressed in Escherichia coli BL21 by scintillation proximity assay; set-up: species or system dengue virus type 3
[2] = Inhibition of recombinant N-terminal GST-tagged Dengue virus 3 2'-O-MTase activity expressed in Escherichia coli BL21 by scintillation proximity assay; set-up: species or system dengue virus type 3
[3] = Inhibition of recombinant N-terminal GST-tagged Dengue virus 3 NS5 N7-MTase F133A mutant expressed in Escherichia coli BL21 by scintillation proximity assay; set-up: species or system dengue virus type 3
[4] = Inhibition of recombinant N-terminal GST-tagged Dengue virus 3 2'-O-MTase F133A mutant expressed in Escherichia coli BL21 by scintillation proximity assay; set-up: species or system dengue virus type 3
[5] = biological target: DNA (cytosine-5)-methyltransferase 1 (Homo sapiens, UniProt P26358); experiment: Inhibition of human DNMT1A using double-stranded hemi-DNA oligonucleotide as substrate measured after 40 mins by [3H]methyl incorporation assay
Sequence of DNA (cytosine-5)-methyltransferase 1 (P26358 whole entry, the tested form may be a part): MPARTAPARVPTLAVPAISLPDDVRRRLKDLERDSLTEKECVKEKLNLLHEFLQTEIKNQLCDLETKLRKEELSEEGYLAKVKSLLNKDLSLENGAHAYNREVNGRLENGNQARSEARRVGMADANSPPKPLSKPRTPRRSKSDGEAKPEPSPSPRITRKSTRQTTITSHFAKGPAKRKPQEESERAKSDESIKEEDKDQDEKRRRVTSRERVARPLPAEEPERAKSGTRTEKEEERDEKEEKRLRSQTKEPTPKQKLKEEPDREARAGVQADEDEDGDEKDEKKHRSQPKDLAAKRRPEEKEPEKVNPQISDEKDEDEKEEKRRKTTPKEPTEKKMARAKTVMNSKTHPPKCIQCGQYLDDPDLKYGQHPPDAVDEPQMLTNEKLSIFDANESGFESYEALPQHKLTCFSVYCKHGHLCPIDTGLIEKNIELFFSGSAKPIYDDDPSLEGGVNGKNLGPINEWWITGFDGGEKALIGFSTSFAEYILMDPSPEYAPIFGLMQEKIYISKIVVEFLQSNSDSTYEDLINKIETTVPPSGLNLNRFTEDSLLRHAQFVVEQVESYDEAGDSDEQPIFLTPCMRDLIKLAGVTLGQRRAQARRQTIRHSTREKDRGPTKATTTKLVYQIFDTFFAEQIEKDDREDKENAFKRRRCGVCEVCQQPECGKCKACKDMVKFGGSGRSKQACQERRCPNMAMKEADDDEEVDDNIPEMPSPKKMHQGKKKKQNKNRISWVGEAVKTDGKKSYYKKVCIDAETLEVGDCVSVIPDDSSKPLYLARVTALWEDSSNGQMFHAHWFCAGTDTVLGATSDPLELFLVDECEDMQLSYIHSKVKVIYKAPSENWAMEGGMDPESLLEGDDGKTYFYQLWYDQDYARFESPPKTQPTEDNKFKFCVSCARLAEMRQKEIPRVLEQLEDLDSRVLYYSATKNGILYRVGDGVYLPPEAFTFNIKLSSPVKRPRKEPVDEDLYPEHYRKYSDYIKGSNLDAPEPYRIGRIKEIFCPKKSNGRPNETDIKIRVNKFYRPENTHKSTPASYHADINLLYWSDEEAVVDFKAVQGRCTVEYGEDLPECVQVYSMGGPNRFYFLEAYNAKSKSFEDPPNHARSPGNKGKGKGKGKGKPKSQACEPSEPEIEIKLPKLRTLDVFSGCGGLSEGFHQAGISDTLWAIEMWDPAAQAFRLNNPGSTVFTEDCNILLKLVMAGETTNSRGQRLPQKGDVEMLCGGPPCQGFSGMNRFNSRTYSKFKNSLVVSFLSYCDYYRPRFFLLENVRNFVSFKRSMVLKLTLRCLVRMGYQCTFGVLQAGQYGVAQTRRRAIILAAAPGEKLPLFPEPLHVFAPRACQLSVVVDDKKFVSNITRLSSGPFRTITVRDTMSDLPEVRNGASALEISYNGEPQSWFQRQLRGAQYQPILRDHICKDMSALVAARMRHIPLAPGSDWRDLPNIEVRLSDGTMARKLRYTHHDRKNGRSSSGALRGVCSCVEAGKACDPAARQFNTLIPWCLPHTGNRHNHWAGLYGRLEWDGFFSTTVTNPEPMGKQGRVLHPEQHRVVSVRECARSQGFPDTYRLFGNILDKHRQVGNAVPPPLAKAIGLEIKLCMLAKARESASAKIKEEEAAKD

[6] = biological target: mRNA cap guanine-N(7) methyltransferase (Homo sapiens, UniProt O43148); experiment: Inhibition of recombinant human N-terminal His-tagged RNMT (1 to 476 residues) expressed in Escherichia coli BL21 using 5'-GpppAGAACCUG-biotin-TEG-3 as substrate after 10 mins by [3H]methyl incorporation assay
Sequence of mRNA cap guanine-N(7) methyltransferase (O43148 whole entry, the tested form may be a part): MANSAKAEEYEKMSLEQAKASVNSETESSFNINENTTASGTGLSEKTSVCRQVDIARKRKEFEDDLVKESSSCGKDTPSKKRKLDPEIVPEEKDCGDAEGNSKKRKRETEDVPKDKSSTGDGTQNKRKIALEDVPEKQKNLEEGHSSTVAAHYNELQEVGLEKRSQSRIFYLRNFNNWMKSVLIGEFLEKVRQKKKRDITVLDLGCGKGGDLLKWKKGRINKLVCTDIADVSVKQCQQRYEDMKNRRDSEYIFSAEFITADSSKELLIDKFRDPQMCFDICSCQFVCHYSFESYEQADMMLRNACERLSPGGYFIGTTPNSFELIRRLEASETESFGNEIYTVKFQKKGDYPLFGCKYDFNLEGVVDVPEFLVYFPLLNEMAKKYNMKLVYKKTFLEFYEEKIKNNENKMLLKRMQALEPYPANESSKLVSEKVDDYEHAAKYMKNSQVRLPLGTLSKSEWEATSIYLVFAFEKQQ

Zika virus [7] = experiment: Antiviral activity against Zika virus SMGC infected in BHK cells assessed as inhibition of virus induced cytopathic effect after 8 days by CellTiter-Glo luminescent cell viability assay; type: functional, organism-based; details: 192 h
Outline: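 BHK cells seeded at 5,000/well in DMEM with 10% FBS and P/S, 24 h at 37°C, 5% CO₂, then switched to maintenance medium (DMEM, 2% FBS, P/S). Vero-grown ZIKV diluted to 100TCID₅₀ added with compounds in 3-fold dilutions from 50 μM; incubated 8 days until 100% CPE; viability read by CellTiter-Glo luminescence; IC50 calculated from curves.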

[8] = Cytotoxicity against BHK cells after 8 days by CellTiter-Glo assay; type: cell-based, Mesocricetus auratus; details: hamster
Outline: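 BHK cells seeded at 5,000/well, allowed 24 h recovery, then given maintenance medium (DMEM, 2% FBS, P/S) containing compound in 3-fold dilutions from 200 μM to 0.09 μM, or drug-free. Viability read by CellTiter-Glo luminescence after 8 days' exposure; CC50 calculated from curves.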

[9] = Selectivity index, ratio of CC50 for BHK cells to IC50 for Zika virus SMGC infected in BHK cells; type: toxicity, cell-based; details: hamster, BHK cells infected with Zika virus SMGC, read-out: Ratio CC50/IC50
Outline: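 Ratio of CC50 from 8-day CellTiter-Glo viability of uninfected BHK cells (compound 200–0.09 μM) to IC50 from 8-day protection of BHK cells against 100TCID₅₀ ZIKV-induced CPE (compound from 50 μM, 3-fold dilutions), both in DMEM with 2% FBS.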

Zika virus [10] = experiment: Potency index, ratio of EPZ004777 IC50 to test compound IC50 for Zika virus SMGC infected in BHK cells; type: functional

N[C@@H](CCSC[C@H]1O[C@@H](n2cnc3c(NCc4cccc(Cl)c4)ncnc32)[C@H](O)[C@@H]1O)C(=O)O
Ki [1]: 0.002 to 0.24 µM
Ki [2]: 0.002 to 0.24 µM
Ki [3]: 0.044 to 5.68 µM
Ki [4]: 0.044 to 5.68 µM
Ki [5]: > 50 µM
Ki [6]: > 50 µM

CC(C)N(CCCNC(=O)Nc1ccc(C(C)(C)C)cc1)C[C@H]1O[C@@H](n2ccc3c(N)ncnc32)[C@H](O)[C@@H]1O
IC50 (Zika virus [7]): 35.2 µM
CC50 at 192 h [8]: > 200 µM
selectivity ratio [9]: > 5.68

CC(C)N(CCCNC(=O)Nc1ccc(C(F)(F)F)cc1)C[C@H]1O[C@@H](n2cnc3c(NCc4cccc(F)c4)ncnc32)[C@H](O)[C@@H]1O
IC50 (Zika virus [7]): 6.46 µM
CC50 at 192 h [8]: 20.3 µM
selectivity ratio [9]: 3.14
Ratio IC50 (Zika virus [10]): 5 - 7.7

CC(C)N(CCCNC(=O)NC(C)(C)C)C[C@H]1O[C@@H](n2cnc3c(NCc4cccc(F)c4)ncnc32)[C@H](O)[C@@H]1O
IC50 (Zika virus [7]): > 50 µM

CC(C)N(CCCNC(=O)Nc1ccc(C(C)(C)C)cc1)C[C@H]1O[C@@H](n2cnc3c(NCc4cccc(Cl)c4)ncnc32)[C@H](O)[C@@H]1O
CC50 at 192 h [8]: 6.73 µM

CC(C)N(CCCO)C[C@H]1O[C@@H](n2cnc3c(NCc4cccc(F)c4)ncnc32)[C@H](O)[C@@H]1O
IC50 (Zika virus [7]): > 50 µM

COc1ccc(NC(=O)NCCCN(C[C@H]2O[C@@H](n3cnc4c(NCc5cccc(F)c5)ncnc43)[C@H](O)[C@@H]2O)C(C)C)cc1
IC50 (Zika virus [7]): > 50 µM

CC(C)N(CCCNC(=O)Nc1ccc(F)cc1)C[C@H]1O[C@@H](n2cnc3c(NCc4cccc(Cl)c4)ncnc32)[C@H](O)[C@@H]1O
IC50 (Zika virus [7]): 15.3 µM
CC50 at 192 h [8]: 20 µM
selectivity ratio [9]: 1.31

COC(=O)CCN(C[C@H]1O[C@@H](n2cnc3c(NCc4cccc(F)c4)ncnc32)[C@H](O)[C@@H]1O)C(C)C
IC50 (Zika virus [7]): > 50 µM

CC(C)N(CCCN)C[C@H]1O[C@@H](n2cnc3c(NCc4cccc(F)c4)ncnc32)[C@H](O)[C@@H]1O
IC50 (Zika virus [7]): > 50 µM

CC(C)N(CCCNC(=O)NC(C)(C)C)C[C@H]1O[C@@H](n2cnc3c(NCc4cccc(Cl)c4)ncnc32)[C@H](O)[C@@H]1O
IC50 (Zika virus [7]): 20.6 µM
CC50 at 192 h [8]: 58.5 µM
selectivity ratio [9]: 2.84

CC(C)N(CCCNC(=O)Nc1ccc(F)cc1)C[C@H]1O[C@@H](n2cnc3c(NCc4cccc(F)c4)ncnc32)[C@H](O)[C@@H]1O
IC50 (Zika virus [7]): > 50 µM

CC(C)NC[C@H]1O[C@@H](n2cnc3c(NCc4cccc(Cl)c4)ncnc32)[C@H](O)[C@@H]1O
IC50 (Zika virus [7]): 6.33 µM
CC50 at 192 h [8]: 29.4 µM
selectivity ratio [9]: 4.64

CC(C)N(CCCNC(=O)Nc1cccc(C(F)(F)F)c1)C[C@H]1O[C@@H](n2cnc3c(NCc4cccc(F)c4)ncnc32)[C@H](O)[C@@H]1O
IC50 (Zika virus [7]): 6.99 µM
CC50 at 192 h [8]: 12.9 µM
selectivity ratio [9]: 1.84
Ratio IC50 (Zika virus [10]): 5 - 7.7

CC(C)N(CCCNC(=O)NC1CCCCC1)C[C@H]1O[C@@H](n2cnc3c(NCc4cccc(F)c4)ncnc32)[C@H](O)[C@@H]1O
IC50 (Zika virus [7]): > 50 µM

CC(C)N(CCCNC(=O)Nc1ccc(C(C)(C)C)cc1)C[C@H]1O[C@@H](n2cnc3c(NCc4cccc(F)c4)ncnc32)[C@H](O)[C@@H]1O
IC50 (Zika virus [7]): 6.65 µM
CC50 at 192 h [8]: 18.7 µM
selectivity ratio [9]: 2.81
Ratio IC50 (Zika virus [10]): 5 - 7.7

CC(C)N(CCCNC(=O)Nc1cccc(C(F)(F)F)c1)C[C@H]1O[C@@H](n2cnc3c(NCc4cccc(Cl)c4)ncnc32)[C@H](O)[C@@H]1O
IC50 (Zika virus [7]): 4.56 µM
CC50 at 192 h [8]: 5.88 µM
selectivity ratio [9]: 1.29
Ratio IC50 (Zika virus [10]): 5 - 7.7

COc1ccc(NC(=O)NCCCN(C[C@H]2O[C@@H](n3cnc4c(NCc5cccc(Cl)c5)ncnc43)[C@H](O)[C@@H]2O)C(C)C)cc1
IC50 (Zika virus [7]): > 50 µM

COC(=O)CCN(C[C@H]1O[C@@H](n2cnc3c(NCc4cccc(Cl)c4)ncnc32)[C@H](O)[C@@H]1O)C(C)C
IC50 (Zika virus [7]): > 50 µM

CC(C)N(CCCNC(=O)NC1CCCCC1)C[C@H]1O[C@@H](n2cnc3c(NCc4cccc(Cl)c4)ncnc32)[C@H](O)[C@@H]1O
IC50 (Zika virus [7]): 12.2 µM
CC50 at 192 h [8]: 57.6 µM
selectivity ratio [9]: 4.7

CC(C)N(CCCO)C[C@H]1O[C@@H](n2cnc3c(NCc4cccc(Cl)c4)ncnc32)[C@H](O)[C@@H]1O
IC50 (Zika virus [7]): 27.5 µM
CC50 at 192 h [8]: 70.6 µM
selectivity ratio [9]: 2.57

Cc1ccc(NC(=O)NCCCN(C[C@H]2O[C@@H](n3cnc4c(NCc5cccc(F)c5)ncnc43)[C@H](O)[C@@H]2O)C(C)C)cc1
IC50 (Zika virus [7]): > 50 µM

CC(C)NC[C@H]1O[C@@H](n2cnc3c(NCc4cccc(F)c4)ncnc32)[C@H](O)[C@@H]1O
IC50 (Zika virus [7]): 30 µM
CC50 at 192 h [8]: > 200 µM
selectivity ratio [9]: > 6.67

CC(C)N(CCCN)C[C@H]1O[C@@H](n2cnc3c(NCc4cccc(Cl)c4)ncnc32)[C@H](O)[C@@H]1O
IC50 (Zika virus [7]): > 50 µM

CC(C)N(CCCNC(=O)Nc1ccc(C(F)(F)F)cc1)C[C@H]1O[C@@H](n2cnc3c(NCc4cccc(Cl)c4)ncnc32)[C@H](O)[C@@H]1O
CC50 at 192 h [8]: 6.35 µM

Cc1ccc(NC(=O)NCCCN(C[C@H]2O[C@@H](n3cnc4c(NCc5cccc(Cl)c5)ncnc43)[C@H](O)[C@@H]2O)C(C)C)cc1
IC50 (Zika virus [7]): 5.8 µM
CC50 at 192 h [8]: 19.1 µM
selectivity ratio [9]: 3.29
Ratio IC50 (Zika virus [10]): 5 - 7.7

Nc1ncnc2c1ncn2[C@@H]1O[C@H](C[C@@H](N)CC[C@H](N)C(=O)O)[C@@H](O)[C@H]1O [SINEFUNGIN]
IC50 (Zika virus [7]): > 50 µM
